# Measured values as given in ChEMBL document CHEMBL4138217, “Discovery of a novel series of α-terpineol derivatives as promising anti-asthmatic agents: Their design, synthesis, and biological evaluation” (2018).
# Key:
# Smooth muscle of trachea [1] = assay: Anti-asthmatic activity in guinea pig tracheal smooth muscle ring assessed as reduction in acetylcholine-induced muscle contractions by measuring muscle relaxation at 1.25 mmol/l after 60 mins (reference value: 13.59 +/- 9.14%); format: functional, Cavia porcellus; parameters: scale not given: the % may be the effect or the level left
# How it was run: (§1)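 Guinea pig tracheal rings were held in Krebs-Henseleit at 36.5±0.5°C under 95% O2/5% CO2, at 1.0 g resting tension with 60-min equilibration. Isometric tension was recorded after acetylcholine-induced contraction. The read-out was percentage change in smooth muscle tension with compound, as means±S.D (n=10).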
# Smooth muscle of trachea [2] = assay: Anti-asthmatic activity in guinea pig tracheal smooth muscle ring assessed as reduction in acetylcholine-induced muscle contractions after 60 mins; format: functional, tissue-based; conditions: Cavia porcellus; how it was run: as §1
# Smooth muscle of trachea [3] = assay: Anti-asthmatic activity in guinea pig tracheal smooth muscle ring assessed as reduction in acetylcholine-induced muscle contractions by measuring muscle relaxation at 0.75 mmol/l after 60 mins (reference value: 7.73 +/- 4.81%); format: functional, Cavia porcellus; parameters: scale not given: the % may be the effect or the level left; how it was run: as §1
# [4] = target: Adrenergic receptor beta (Rattus norvegicus) (UniProt P18090+P10608+P26255); assay: Agonist activity at beta-adrenergic receptor in rat airway smooth muscle cells assessed as reduction in acetylcholine-induced muscle contractions by measuring cAMP levels after 18 hrs post acetylcholine stimulation by ELISA (reference value: 8.402 +/- 0.041 nmol/l); format: functional
# How it was run: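 Rat airway smooth muscle cells (passages 4–6) were seeded at 5×10^4/mL and grown for 48 h. They were stimulated with acetylcholine 0.33 mmol/L for 4 h, then exposed to compound for 18 h. Cells were trypsinized (0.25%, 2 min) and sonicated, and cAMP in the supernatant was measured by ELISA.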
# Rattus norvegicus [5] = assay: Anti-asthmatic activity in ovalbumin-induced asthmatic Sprague-Dawley rat model assessed as improvement in lung function by measuring dynamic compliance of the airway at 1.6 g/kg, po co-administered with OVA from day 15 to 21 of experiment period (reference value: 0.46 +/- 0.17); format: functional
# Rattus norvegicus [6] = assay: Anti-asthmatic activity in ovalbumin-induced asthmatic Sprague-Dawley rat model assessed as IL-14 levels in serum at 1.6 g/kg, po co-administered with OVA from day 15 to 21 of experiment period (reference value: 16.04 +/- 1.41 pg/ml); format: functional
# Rattus norvegicus [7] = assay: Anti-asthmatic activity in ovalbumin-induced asthmatic Sprague-Dawley rat model assessed as improvement in lung function by measuring airway resistance at 1.6 g/kg, po co-administered with OVA from day 15 to 21 of experiment period (reference value: 67.33 +/- 10.54); format: functional
# Rattus norvegicus [8] = assay: Anti-asthmatic activity in ovalbumin-induced asthmatic Sprague-Dawley rat model assessed as IL-17 levels in serum at 1.6 g/kg, po co-administered with OVA from day 15 to 21 of experiment period (reference value: 16.85 +/- 1.13 pg/ml); format: functional
# Rattus norvegicus [9] = assay: Anti-asthmatic activity in ovalbumin-induced asthmatic Sprague-Dawley rat model assessed as IL-17 levels in serum at 1 g/kg, po co-administered with OVA from day 15 to 21 of experiment period (reference value: 16.85 +/- 1.13 pg/ml); format: functional
# Rattus norvegicus [10] = assay: Anti-asthmatic activity in ovalbumin-induced asthmatic Sprague-Dawley rat model assessed as improvement in lung function by measuring dynamic compliance of the airway at 1 g/kg, po co-administered with OVA from day 15 to 21 of experiment period (reference value: 0.46 +/- 0.17); format: functional
# Rattus norvegicus [11] = assay: Anti-asthmatic activity in ovalbumin-induced asthmatic Sprague-Dawley rat model assessed as improvement in lung function by measuring airway resistance at 1 g/kg, po co-administered with OVA from day 15 to 21 of experiment period (reference value: 67.33 +/- 10.54); format: functional
# Rattus norvegicus [12] = assay: Anti-asthmatic activity in ovalbumin-induced asthmatic Sprague-Dawley rat model assessed as IL-14 levels in serum at 1 g/kg, po co-administered with OVA from day 15 to 21 of experiment period (reference value: 16.04 +/- 1.41 pg/ml); format: functional
# Rattus norvegicus [13] = assay: Anti-asthmatic activity in ovalbumin-induced asthmatic Sprague-Dawley rat model assessed as IL-14 levels in serum at 0.5 mg/kg, po co-administered with OVA from day 15 to 21 of experiment period (reference value: 16.04 +/- 1.41 pg/ml)
# Rattus norvegicus [14] = assay: Anti-asthmatic activity in ovalbumin-induced asthmatic Sprague-Dawley rat model assessed as IL-17 levels in serum at 0.5 mg/kg, po co-administered with OVA from day 15 to 21 of experiment period (reference value: 16.85 +/- 1.13 pg/ml)
# Rattus norvegicus [15] = assay: Anti-asthmatic activity in ovalbumin-induced asthmatic Sprague-Dawley rat model assessed as improvement in lung function by measuring airway resistance at 0.5 mg/kg, po co-administered with OVA from day 15 to 21 of experiment period (reference value: 67.33 +/- 10.54)
# Rattus norvegicus [16] = assay: Anti-asthmatic activity in ovalbumin-induced asthmatic Sprague-Dawley rat model assessed as improvement in lung function by measuring dynamic compliance of the airway at 0.5 mg/kg, po co-administered with OVA from day 15 to 21 of experiment period (reference value: 0.46 +/- 0.17)
Activity [4],Structure (SMILES),Activity (Smooth muscle of trachea [1]),Activity (Smooth muscle of trachea [2]),Activity (Smooth muscle of trachea [3]),also measured
–,CCCC(=O)OC(C)(C)C1CC=C(C)CC1 (stereo not given),25.47%,Dose-dependent effect,21.2%,–
8.81 nmol/L,CC1=CCC(C(C)(C)OC(=O)CN2CCOCC2)CC1 (stereo not given),–,Dose-dependent effect,–,–
8.82 nmol/L,CC1=CCC(C(C)(C)OC(=O)CSCCO)CC1 (stereo not given),–,Dose-dependent effect,–,Activity (Rattus norvegicus [5]): 0.88; Activity (Rattus norvegicus [6]): 14 pg/mL; Activity (Rattus norvegicus [7]): 41.69; Activity (Rattus norvegicus [8]): 15.09 pg/mL
–,CC1CCC(C(C)(C)O)CC1 (stereo not given),–,Dose-dependent effect,–,–
9.53 nmol/L,CCN(CC)CC(=O)OC(C)(C)C1CC=C(C)CC1 (stereo not given),–,Dose-dependent effect,–,–
–,CC1=CCC(C(C)(C)OC(=O)CN2CCC(=O)CC2)CC1 (stereo not given),–,Dose-dependent effect,–,–
–,CCCCCCCCCCCCCCCCCC(=O)OC(C)(C)C1CC=C(C)CC1 (stereo not given),–,Dose-dependent effect,–,–
–,CC1=CCC(C(C)(C)OC(=O)CO[N+](=O)[O-])CC1 (stereo not given),–,Dose-dependent effect,–,–
8.76 nmol/L,CC1=CCC(C(C)(C)OC(=O)CSCC(O)CO)CC1 (stereo not given),65.29%,Dose-dependent effect,34.84%,–
–,CCC(=O)OC(C)(C)C1CC=C(C)CC1 (stereo not given),23.22%,Dose-dependent effect,18.18%,–
8.98 nmol/L,CC1=CCC(C(C)(C)OC(=O)CN2CCC(O)CC2)CC1 (stereo not given),–,Dose-dependent effect,–,–
–,CC1=CCC(C(C)(C)OC(=O)CN2CCCCC2)CC1 (stereo not given),–,Dose-dependent effect,–,–
8.94 nmol/L,CC1=CCC(C(C)(C)OC(=O)CN(CCO)CCO)CC1 (stereo not given),–,Dose-dependent effect,–,–
8.51 nmol/L,CC1=CCC(C(C)(C)O)CC1 (stereo not given),–,Dose-dependent effect,–,Activity (Rattus norvegicus [9]): 16.19 pg/mL; Activity (Rattus norvegicus [10]): 0.53; Activity (Rattus norvegicus [11]): 60.57; Activity (Rattus norvegicus [12]): 15.5 pg/mL
–,CC(=O)OCC(=O)[C@@]1(O)[C@H](C)C[C@H]2[C@@H]3CCC4=CC(=O)C=C[C@]4(C)[C@@]3(F)[C@@H](O)C[C@@]21C [DEXAMETHASONE ACETATE],–,–,–,Activity (Rattus norvegicus [13]): 14.31 pg/mL; Activity (Rattus norvegicus [14]): 16.06 pg/mL; Activity (Rattus norvegicus [15]): 41.51; Activity (Rattus norvegicus [16]): 0.66
9.01 nmol/L,CC1=CCC(C(C)(C)OC(=O)CN(C)CCO)CC1 (stereo not given),–,Dose-dependent effect,–,Activity (Rattus norvegicus [5]): 0.84; Activity (Rattus norvegicus [6]): 15.66 pg/mL; Activity (Rattus norvegicus [7]): 51.69; Activity (Rattus norvegicus [8]): 16.35 pg/mL
–,CC(=O)OC(C)(C)C1CC=C(C)CC1 (stereo not given),47.72%,Dose-dependent effect,34.35%,–
–,CC1=CCC(C(C)(C)OC(=O)C(C)C)CC1 (stereo not given),22.79%,Dose-dependent effect,19.88%,–
–,CC1=CCC(C(C)(C)OC=O)CC1 (stereo not given),21.57%,Dose-dependent effect,14.62%,–
–,CCCCCCCCCCCCCC(=O)OC(C)(C)C1CC=C(C)CC1 (stereo not given),–,Dose-dependent effect,–,–
–,CC1=CCC(C(C)(C)OC(=O)C(C)(C)C)CC1 (stereo not given),28.02%,Dose-dependent effect,25.49%,–

Structure (SMILES),Activity [4],Activity (Smooth muscle of trachea [1]),Activity (Smooth muscle of trachea [2]),Activity (Smooth muscle of trachea [3]),also measured
Cn1c(=O)c2[nH]cnc2n(C)c1=O,8.6 nmol/L,–,Dose-dependent effect,–,–
